From ChEMBL document CHEMBL1143314, “Bone selective effect of an estradiol conjugate with a novel tetracycline-derived bone-targeting agent” (2009)
Blank lines part the entries; values can stand above or below the compound they belong to. Active and inactive are the calls of the source. No cut-off for these calls is given here.

How the values were obtained:
[1] = system: Hydroxyapatite; experiment: Binding affinity to bone mineral hydroxyapatite assessed as binding index
Method in brief: (§1)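 Analyte 10^-5 M final in 50 mM Tris–HCl pH 7.4, 1% DMSO (from 10^-3 M DMSO stock), mixed by inversion 4 min with HA slurry (0.5 g/100 mL) or buffer alone, centrifuged 12,000g 3 min. Supernatant UV-vis scanned 220–520 nm; concentration at λmax by Beer–Lambert; fraction adsorbed calculated. Tetracycline reference set to index 100.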

[2] = system: Hydroxyapatite; experiment: Binding affinity to bone mineral hydroxyapatite; method in brief: as §1
[3] = system: Hydroxyapatite; experiment: Binding affinity to bone mineral hydroxyapatite relative to tetracyclin; method in brief: as §1
[4] = system: Rattus norvegicus; experiment: Antibone resorptive activity in sc dosed Sprague-Dawley rat assessed as inhibition of bilaterally ovariectomization-induced decrease in body weight normalized femoral mass administered 4 days after sugery at three times per week schedule for 6 weeks; type: functional
Method in brief: (§2)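 Three-month-old female Sprague–Dawley rats, bilaterally ovariectomized or sham-operated, given vehicle or drug s.c. three times weekly from 4 days post-surgery for 6 weeks. Excised femur and uterus weighed, normalized to body mass. Percent effect = (treatment − OVX control)/(sham − OVX control); n = 6–10 per group; mean SEM; ED50 from dose–response curves.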

[5] = system: Rattus norvegicus; experiment: Antibone resorptive activity in sc dosed Sprague-Dawley rat assessed as inhibition of bilaterally ovariectomization-induced decrease in body weight normalized uterine mass administered 4 days after sugery at three times per week schedule for 6 weeks; type: functional; method in brief: as §2

Activity [2]: inactive
SMILES: O=C(O)c1c(O)cccc1O

Activity [3]: 50%
SMILES: NC(=O)c1c(O)ccc(N)c1O

Activity [2]: inactive
SMILES: NC(=O)c1c(O)cccc1O

Second part, the compound before the results:

SMILES: CN(C)[C@@H]1C(O)=C(C(N)=O)C(=O)[C@@]2(O)C(O)=C3C(=O)c4c(O)cccc4[C@@](C)(O)[C@H]3C[C@@H]12
Activity [1]: 100

SMILES: NC(=O)C1C(=O)CCCC1=O
Activity [2]: inactive

SMILES: C[C@]12CC[C@@H]3c4ccc(O)cc4CC[C@H]3[C@@H]1CC[C@@H]2O [ESTRADIOL]
Activity [4]: Dose-dependent effect | ED50 [4]: 0.01 µmol/kg | ED50 [5]: 0.009 µmol/kg
